Only some compounds are listed: those with a hit (about 3.9% of all), similar ones and a draw of the others.
NF-kB neuron act: activators of NF-kB expression in neurons, primary screen, cell-based, HTS. human neuronal cells, NF-kB reporter expression; stronger effect = higher value. 1.6% of 190,000 active. fold change at 12.5 µM; in the data active = fold change above about 3.3
FLuc stim CS: FLuc activators, initial screening, artefact control for FLuc-dependent activation tests, biochemical, ATPlite luminescence | ATPlite luciferase biochemical, 10 min; 0 = ATP-free wells, 1 = DMSO control | Luciferin 4-monooxygenase (Photinus pyralis), P08659 | activation factor at 10 µM | 200,000 tested, under 10 active;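 active = luciferase activation factor, scaled between plate controls, of at least 2 with compound at 10 µM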
Target sequence (P08659 whole entry, looked up): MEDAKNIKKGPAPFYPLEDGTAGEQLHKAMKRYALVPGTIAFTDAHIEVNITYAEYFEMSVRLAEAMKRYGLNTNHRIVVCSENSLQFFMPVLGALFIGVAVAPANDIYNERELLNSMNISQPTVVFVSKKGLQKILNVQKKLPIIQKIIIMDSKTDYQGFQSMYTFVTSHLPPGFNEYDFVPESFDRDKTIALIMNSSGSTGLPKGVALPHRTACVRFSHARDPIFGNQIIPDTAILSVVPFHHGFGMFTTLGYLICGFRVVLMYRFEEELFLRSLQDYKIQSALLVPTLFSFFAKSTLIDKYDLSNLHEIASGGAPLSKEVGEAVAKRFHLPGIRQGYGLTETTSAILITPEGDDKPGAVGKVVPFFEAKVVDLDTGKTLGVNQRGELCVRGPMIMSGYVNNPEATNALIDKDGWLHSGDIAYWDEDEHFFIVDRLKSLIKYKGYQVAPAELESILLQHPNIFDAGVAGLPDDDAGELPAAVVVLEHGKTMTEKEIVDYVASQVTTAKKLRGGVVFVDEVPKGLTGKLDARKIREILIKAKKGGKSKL
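test system = cell-free luciferase reagent | medium = PBS as buffer for the ATP substrate | dosing = test compounds dosed from 2 mM stocks in 100% DMSO | incubation = 10 min at ambient temperature | detection = luminescence measurement of luciferase light output | benchmarks = low control with PBS replacing ATP, high control enzyme plus ATP without compound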
APP 5'UTR act: activators of APP 5'UTR luciferase reporter, primary screen, SH-SY5Y cells. 1% of 190,000 active. SH-SY5Y APP 5'UTR luciferase reporter, luminescence; zero percent = DMSO vehicle wells. activation, % at 2 µM;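 active = activation above a set limit, based on mean plus 3 SD of controls, cut at about 140% in these data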
Rad51 HR inh: human RAD51 strand exchange inhibitors, primary screen, biochemical, fluorescence. hRad51 DNA strand exchange, fluorescence dequenching. 0.085% of 200,000 active. inhibition, % at 10 µM;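 active = inhibition above 40% at the single screening dose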;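 note: 0% = DMSO control wells and 100% = blanks with heterologous ssDNA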
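material = hRad51 filaments on single-stranded DNA | timing = filaments 15 min 37 °C, then compound 30 min | signal = FRET fluorescence dequenching, excitation 485 nm, emission 520 nm | benchmarks = control wells and blank wells on each plate | evaluation = percent inhibition relative to plate controls and blanks | compound = 10 µM final, single point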
STAT1 act: STAT1 signaling activators, primary screen, cell-based, HTS, luciferase reporter; 2.6% of 200,000 active; activation (% of control), % at 5.5 µM; NIH 3T3 STAT1-luciferase reporter, IFN-gamma, luminescence; 100% = IFN-gamma alone, no compound;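 active = activation above the screen-wide mean activation plus 3 SD, cut at about 130% in these data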;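 note: raw ratio to IFN-gamma control signal so 100% means no change and 0% no light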
FLuc inhib CS: firefly luciferase enzyme inhibitors, primary screen, artefact control for luciferase-based inhibitor screens, biochemical, luminescence, ATPLite; AID 1006, 2008; 1.5% of 200,000 active; Luciferin 4-monooxygenase (Photinus pyralis), P08659; 10 min; inhibition, % at 10 µM;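 active = inhibition above about 50% when tested at 10 µM, limit read from the data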
An asterisk follows results filed as active; · = no result given.

SMILES	NF-kB neuron act	FLuc stim CS	APP 5'UTR act	Rad51 HR inh	STAT1 act	FLuc inhib CS
Cc1cc(=O)n2[nH]c(-c3cccnc3)nc2n1	0.98	0.7	·	·	99.8	29.9
CC(C)C[C@H](NC(=O)c1[nH]cnc1C(=O)Nc1ccccc1)C(=O)OC(C)(C)C	·	·	·	8.0	·	·
Clc1ccc(-c2nc(/C=N/N3CCOCC3)c3ccccn23)cc1	0.75	1	-5.0	6.8	106.6	-3.4
O=[N+]([O-])c1ccc2c(c1)nc1n2CCN(C2CCCCC2)C1	·	0.9	90.7	·	143.6*	7.3
O=C(Cn1nc2n(c1=O)-c1ccccc1SC2)N/N=C/c1cccnc1	·	·	·	-10.7	·	·
COc1cc(OC)c2c(=O)cc(-c3cccnc3)oc2c1	·	·	·	2.7	·	·
O=C(Nc1nc2c(ccc3ccccc32)s1)c1cc([N+](=O)[O-])ccc1N1CCOCC1	1.25	1	20.1	-3.0	131.1*	-0.1
c1ccc(C2=Nc3ccccc3SC2c2nc3ccccc3[nH]2)cc1 (centres undefined)	6.69*	1	110.2	0.6	128.4	4.1
Cc1cc(C)c2nc(-n3nc(C)cc3N)cc(C)c2c1	1.75	0.9	91.5	6.7	142.7*	14.9
O=C1CC(c2ccco2)Sc2nc3ccccc3n21 (centres undefined)	1.52	0.9	12.7	-3.5	122.1	7.0
COc1ccc(-c2csc(NC(C)c3nc4cc(Cl)c(Cl)cc4n3CCCO)n2)cc1 (centres undefined)	·	·	·	5.8	·	·
CCc1ccc2nc(N)sc2c1	0.95	0.4	55.9	2.0	105.6	56.3*
COc1cc(/C(C)=N\NC(=O)CSc2nc3ccccc3n2C)ccc1O	·	·	·	2.5	·	·
O=C(N/N=C/c1cccn1-c1ccc([N+](=O)[O-])cc1)c1cccnc1	·	·	·	0.5	·	·
Cc1snc2sc(C(=O)c3ccc(Br)cc3)c(N)c12	1.3	1	2.5	-5.1	134.8*	-0.2
Oc1ccc(/C=N/NC(=S)N/N=C/c2ccc(O)cc2)cc1	1.73	0	20.8	9.3	124.2	95.8*
COc1cc(C(=O)Nc2cccc(S(=O)(=O)N3CCCC3)c2)cc(OC)c1C	·	·	·	-12.6	·	·
COC(=O)[C@H](Cc1ccccc1)NC(=O)O[C@@H]1C(=O)c2cc(Br)ccc2O[C@H]1c1cccc(OC)c1	0.88	1	-3.8	·	106.2	-4.1
CCCCCCSc1nsc(NC(=O)CCC)n1	1.67	1	15.7	26.8	103.5	-2.6
O=C(NNc1nc2cc3c(cc2s1)OCCO3)c1ccccc1	1.93	0.9	37.6	11.2	132.0*	11.1
O=C(COC(=O)c1cccnc1Nc1cccc(C(F)(F)F)c1)NC1CCS(=O)(=O)C1 (centres undefined)	1.14	1	-9.7	7.1	96.3	-3.0
O=C(Nc1nc(-c2nc3ccccc3s2)cs1)C1COc2ccccc2O1 (centres undefined)	2.95	0.9	36.0	-1.7	132.5*	7.2
COc1cccc(Nc2nc3ccc(OC)cc3s2)c1	4.74*	0.6	194.6*	25.8	129.3*	40.4
COc1ccc(-c2csc(NCCc3nc4cc(C(=O)NCCCO)ccc4n3Cc3ccc(C)cc3)n2)cc1	·	·	·	-8.6	·	·
N#Cc1cc(C#N)c(N2CCN(c3ccccn3)CC2)nc1N	0.97	1	68.0	-7.2	135.5*	0.7
Cc1c2cnn(-c3ccccc3)c(=O)c2c(C)n1CCCC(=O)NCCN1CCN(C)CC1	·	·	·	21.2	·	·
Cc1cc(C(=O)CSc2nc3ccccc3o2)c(C)n1C1CC1	2.25	1	99.4	3.3	136.2*	-1.1
Cn1c(=O)c(=O)n(C)c2cc(S(=O)(=O)NCCOc3ccccc3Cl)ccc21	1.26	1.1	2.4	-3.1	95.3	-8.9
CC(C(Sc1ccccc1N)c1ccccc1)[N+](=O)[O-] (centres undefined)	·	·	·	15.5	·	·
N/C(=N\OC(=O)c1ccc(Cl)c(Cl)c1)c1cccnc1	3.97*	0.5	1.3	12.0	118.1	46.1

High-throughput results: PubChem BioAssay, several laboratories
